Experimental data published in ChEMBL document CHEMBL1125639, “Synthesis and resolution of (+-)-7-chloro-8-hydroxy-1-(3'-iodophenyl)-3-methyl-2,3,4,5-tetrahydro- 1H-3- benzazepine (TISCH): a high affinity and selective iodinated ligand for CNS D1 dopamine receptor” (J Med Chem, 1991).

Tests used:
Rattus norvegicus [1] = test: Biodistribution of compound in rats blood after an intravenous injection was measured at 4 hr; type: ADME, organism-based; settings: in vivo
In short: (§1)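 Male Sprague-Dawley rats (225-300 g), free access to food and water. Under ether anesthesia, given 0.2 mL saline containing 125I-labelled ligand (2-5 μCi, ~2200 Ci/mmol) into the femoral vein. Killed by cardiac excision at set times. Organs removed, weighed and gamma-counted. % dose/organ is taken against diluted injectate aliquots, with blood and muscle assumed to be 7% and 40% of body weight. Mean of 3 rats ± std dev.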

Rattus norvegicus [2] = test: Biodistribution of compound in rats liver after an intravenous injection was measured at 30 min; type: ADME, organism-based; settings: in vivo, 0.5 h; in short: as §1
Rattus norvegicus [3] = test: Regional brain distribution of compound in rats cerebellum after an intravenous injection was measured at 4 hr; type: ADME, organism-based; settings: in vivo
In short: (§2)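 After femoral-vein injection of [125I]-labeled ligand (2-5 μCi, ~2200 Ci/mmol, 0.2 mL saline, ether anesthesia) into male Sprague-Dawley rats (225-300 g), brains were dissected into cortex, striatum and cerebellum, weighed and gamma-counted. % dose/gram calculated against diluted initial dose; regional ratio = % dose/gram of region divided by that of cerebellum.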

Rattus norvegicus [4] = test: Biodistribution of compound in rats lung after an intravenous injection was measured at 30 min; type: ADME, organism-based; settings: in vivo, 0.5 h; in short: as §1
Rattus norvegicus [5] = test: Biodistribution of compound in rats spleen after an intravenous injection was measured at 4 hr; type: ADME, organism-based; settings: in vivo; in short: as §1
Rattus norvegicus [6] = test: Regional brain distribution of compound in rats cerebellum after an intravenous injection was measured at 1 hr; type: ADME, organism-based; settings: in vivo; in short: as §2
Rattus norvegicus [7] = test: Biodistribution of compound in rats lung after an intravenous injection was measured at 4 hr; type: ADME, organism-based; settings: in vivo; in short: as §1
Rattus norvegicus [8] = test: Biodistribution of compound in rats heart after an intravenous injection was measured at 1 hr; type: ADME, organism-based; settings: in vivo; in short: as §1
Rattus norvegicus [9] = test: Biodistribution of compound in rats muscle after an intravenous injection was measured at 1 hr; type: ADME, organism-based, Muscle tissue; settings: in vivo; in short: as §1
Rattus norvegicus [10] = test: Biodistribution of compound in rats muscle after an intravenous injection was measured at 30 min; type: ADME, organism-based, Muscle tissue; settings: in vivo, 0.5 h; in short: as §1
Rattus norvegicus [11] = test: Biodistribution of compound in rats thyroid after an intravenous injection was measured at 1 hr; type: ADME, organism-based, Thyroid gland; settings: in vivo; in short: as §1
Rattus norvegicus [12] = test: Biodistribution of compound in rats liver after an intravenous injection was measured at 24 hr; type: ADME, organism-based; settings: in vivo; in short: as §1
Rattus norvegicus [13] = test: Biodistribution of compound in rats skin after an intravenous injection was measured at 1 hr; type: ADME, organism-based, Zone of skin; settings: in vivo; in short: as §1
Rattus norvegicus [14] = test: Biodistribution of compound in rats liver after an intravenous injection was measured at 1 hr; type: ADME, organism-based; settings: in vivo; in short: as §1
Rattus norvegicus [15] = test: Biodistribution of compound in rats lung after an intravenous injection was measured at 24 hr; type: ADME, organism-based; settings: in vivo; in short: as §1
Rattus norvegicus [16] = test: Biodistribution ratio measured as the ratio of compound present in brain to that of blood at 30 minutes after intravenous injection; type: ADME, organism-based; settings: 0.5 h
In short: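 Male Sprague-Dawley rats (225-300 g) given 0.2 mL saline containing [125I]-labeled ligand (2-5 μCi, ~2200 Ci/mmol) via femoral vein under ether anesthesia; sacrificed at set times by cardiac excision. Brain and blood weighed and gamma-counted against diluted injectate; ratio taken from % dose/gram values, 3 rats per time point.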

Rattus norvegicus [17] = test: Biodistribution of compound in rats brain after an intravenous injection was measured at 4 hr; type: ADME, organism-based; settings: in vivo
In short: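 Rats (male Sprague-Dawley, 225-300 g) given the 125I ligand (2-5 μCi, ~2200 Ci/mmol) in 0.2 mL saline via the femoral vein under ether anesthesia, then killed at set times. Whole brain removed, weighed and gamma-counted. % dose/organ is taken against diluted injectate aliquots. Mean of 3 rats ± std dev.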

Rattus norvegicus [18] = test: Biodistribution of compound in rats spleen after an intravenous injection was measured at 24 hr; type: ADME, organism-based; settings: in vivo; in short: as §1
Rattus norvegicus [19] = test: Biodistribution of compound in rats thyroid after an intravenous injection was measured at 4 hr; type: ADME, organism-based, Thyroid gland; settings: in vivo
In short: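 Male Sprague-Dawley rats (225-300 g), free access to food and water; under ether anesthesia, 0.2 mL saline containing [125I]-labeled ligand (2-5 μCi, ~2200 Ci/mmol) injected into femoral vein; killed by cardiac excision under ether at set times. […] removed, weighed, gamma-counted; % dose/organ from comparison with diluted aliquots of injectate; mean of 3 rats ± std dev.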

Rattus norvegicus [20] = test: Regional brain distribution of compound in rats striatum after an intravenous injection was measured at 1 hr; type: ADME, organism-based; settings: in vivo; in short: as §2
Rattus norvegicus [21] = test: Biodistribution of compound in rats blood after an intravenous injection was measured at 24 hr; type: ADME, organism-based; settings: in vivo; in short: as §1
Rattus norvegicus [22] = test: Biodistribution of compound in rats blood after an intravenous injection was measured at 30 min; type: ADME, organism-based; settings: in vivo, 0.5 h; in short: as §1
Rattus norvegicus [23] = test: Regional brain distribution of compound in rats cerebellum after an intravenous injection was measured at 2 min; type: ADME, organism-based; settings: in vivo; in short: as §2
Rattus norvegicus [24] = test: Biodistribution of compound in rats skin after an intravenous injection was measured at 4 hr; type: ADME, organism-based, Zone of skin; settings: in vivo; in short: as §1
Rattus norvegicus [25] = test: Biodistribution of compound in rats kidney after an intravenous injection was measured at 30 min; type: ADME, organism-based; settings: in vivo, 0.5 h; in short: as §1
Rattus norvegicus [26] = test: Biodistribution of compound in rats heart after an intravenous injection was measured at 30 min; type: ADME, organism-based; settings: in vivo, 0.5 h; in short: as §1
Rattus norvegicus [27] = test: Biodistribution of compound in rats kidney after an intravenous injection was measured at 1 hr; type: ADME, organism-based; settings: in vivo; in short: as §1
Rattus norvegicus [28] = test: Biodistribution of compound in rats lung after an intravenous injection was measured at 2 min; type: ADME, organism-based; settings: in vivo; in short: as §1

`CN1CCc2cc(Cl)c(O)cc2[C@@H](c2cccc(I)c2)C1` was tested, and the Biodistribution (Rattus norvegicus [1]) was 0.254, the Biodistribution (Rattus norvegicus [2]) was 11.45 and the Biodistribution (Rattus norvegicus [3]) was 0.011. For the same molecule, the Biodistribution (Rattus norvegicus [4]) was 1.24, the Biodistribution (Rattus norvegicus [5]) was 0.015 and the Biodistribution (Rattus norvegicus [6]) was 0.129. For the same molecule, the Biodistribution (Rattus norvegicus [7]) was 0.122, the Biodistribution (Rattus norvegicus [8]) was 0.088 and the Biodistribution (Rattus norvegicus [9]) was 8.59. It also gave a Biodistribution (Rattus norvegicus [10]) of 9.3, a Biodistribution (Rattus norvegicus [11]) of 0.059 and a Biodistribution (Rattus norvegicus [12]) of 3.84. For the same molecule, the Biodistribution (Rattus norvegicus [13]) was 7.42, the Biodistribution (Rattus norvegicus [14]) was 9.814 and the Biodistribution (Rattus norvegicus [15]) was 0.012. For the same molecule, the Biodistribution (Rattus norvegicus [16]) was 12.7%, the Biodistribution (Rattus norvegicus [17]) was 0.102 and the Biodistribution (Rattus norvegicus [18]) was 0.001. The Biodistribution (Rattus norvegicus [19]) was 0.118, the Biodistribution (Rattus norvegicus [20]) was 1.455 and the Biodistribution (Rattus norvegicus [21]) was 0.046. For the same molecule, the Biodistribution (Rattus norvegicus [22]) was 0.773, the Biodistribution (Rattus norvegicus [23]) was 1.03 and the Biodistribution (Rattus norvegicus [24]) was 1.14. It also gave a Biodistribution (Rattus norvegicus [25]) of 0.945, a Biodistribution (Rattus norvegicus [26]) of 0.137 and a Biodistribution (Rattus norvegicus [27]) of 0.883. It also gave a Biodistribution (Rattus norvegicus [28]) of 10.18.
